Compound activity from PubChem.
In the library only some 1.8% were active in any assay of this set; here they are far more common.
Gli-Sufu antag = Gli-Sufu pathway antagonism. Sufu-KO-LIGHT fibroblasts, Gli luciferase reporter luminescence. inhibition, % at 5 µM. hit rate 0.74% among 340,000. AID 588413;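 active = inhibition above about 55%, limit read from the data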;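 note: 0% = DMSO-treated cells and 100% = wells with medium but no cells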
Lipid droplet = modulators of hepatic lipid droplet formation | AML12 mouse hepatocytes, oleate lipid droplets, BODIPY imaging | inhibition, % at 6.5 µM | hit rate 0.4% among 240,000;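 active = lipid droplet intensity inhibited by at least 50%, with more than 500 cells counted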
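material = mouse AML12 hepatocyte cell line, fixed after treatment | also added = 100 µM oleic acid challenge | doses = compound at 6.5 µM only | schedule = overnight exposure | technique = Image-based BODIPY and DAPI two-channel analysis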
Jurkat NFkB inh = lowers PMA/ionomycin-induced NF-kB signal in Jurkat cells | PMA/ionomycin-induced NF-kB luciferase reporter, luminescence | inhibition, % at 4 µM | hit rate 0.53% among 330,000; in the data active = inhibition above about 50%
TAG inh = inhibitors of triacylglycerol accumulation; H9c2 cells, Nile Red lipid (TAG) fluorescence; cells loaded with 200 µM oleic acid; inhibition, % at 12.5 µM; hit rate 0.66% among 230,000; AID 651582;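 active = pattern-corrected inhibition of lipid staining of at least 50% with the nuclear-stain viability signal not falling by more than 50%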;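 note: 0% = DMSO wells and 100% = triacsin C control wells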
iPSC survival up = hiPSC single-cell survival enhancement; ATPlite luminescence; 100% = ROCK inhibitor wells, 0% = DMSO; survival enhancement, % at 20 µM; hit rate 0.044% among 360,000; AID 602274; in the data active = survival enhancement above about 18%;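 note: cells exposed to compounds for 16 hours before the ATP read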
697 NFkB inh = lowers PMA/ionomycin-induced NF-kB signal in 697 B cells. hit rate 0.33% among 330,000. AID 435022. inhibition, % at 4 µM. 697 B-cell NF-kB luciferase reporter, 16 h; in the data active = inhibition above about 35%
TAG conf = confirmation of triacylglycerol accumulation inhibitors. hit rate 71% among 990. shares compounds with TAG inh. AID 651629. inhibition, % at 12.5 µM. H9c2 lipid accumulation, Nile Red fluorescence; cells loaded with 200 µM oleic acid;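 active = mean inhibition across replicates of 40% or more; inactive = mean inhibition below 40%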;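 note: plate controls were DMSO only wells for no effect and Triacsin C treated wells for full effect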
An asterisk follows results filed as active; x = not tested or not shown.

SMILES | Gli-Sufu antag | Lipid droplet | Jurkat NFkB inh | TAG inh | iPSC survival up | 697 NFkB inh | TAG conf
Cc1occc(=O)c1OCc1ccc(Cl)cc1Cl | -16 | 3 | 1 | x | 0 | 1 | x
CC1(C(=O)NS(=O)(=O)c2cccc(Cl)c2)CCN1C(=O)Cc1ccc(Cl)cc1Cl (stereo not drawn) | x | x | x | 6 | 1 | x | x
Cc1cc(C)c2nc(N3CCC(C(=O)NCCCN4CCCCC4)CC3)sc2c1 | 10 | 30 | -8 | 60* | -4 | -11 | 33
COc1ccc(C)cc1NC(=O)CCNS(=O)(=O)c1ccc2c(c1)CCC(=O)N2 | 4 | -10 | 5 | x | -1 | 4 | x
NNC(=S)NCc1ccc2c(c1)OCO2 | -2 | -5 | 4 | x | 2 | -2 | x
COc1ccccc1NC(=O)Nc1nc(C(N)C2CCCCC2)cs1 (stereo not drawn) | x | x | x | 52* | -2 | x | 33
Cc1ccc(C)c(N(C(=O)c2ccco2)C(C(=O)NC2CCCC2)c2ccco2)c1 (stereo not drawn) | -6 | -17 | -28 | x | 0 | 1 | x
O=S(=O)(c1ccc(Br)cc1)N1CCN(c2cc(-c3ccccc3)nc3ncnn23)CC1 | 10 | -12 | -5 | x | 2 | 4 | x
O=C(Nc1ccc2c(c1)OCCO2)c1cc2sccc2n1Cc1ccccc1 | -24 | x | -15 | 60* | 4 | -102 | 26
O=C(C[C@H]1C[C@H](C(=O)N2CCOCC2)[C@@]2(CCC3CCCC3)c3[nH]c4ccc(Cl)cc4c3CCN2C1=O)NCC12CC3CC(CC(C3)C1)C2 | 5 | x | x | 69* | -2 | -1 | 63*
Cc1ccc(-n2cc(CNCCCn3cccn3)c(-c3cccc(C)c3)n2)cc1 | -9 | 19 | 5 | 52* | -1 | 2 | 52*
Cc1ccc2c(c1)cc1c(=O)n(CC(=O)NCCN3CCCC3)nc(C)n12 | 12 | -25 | -27 | x | 1 | -40 | x
Cc1nn2c(N3CCCC3)cc(C(C)C)nc2c1-c1ccccc1 | -2 | x | -4 | 72* | -2 | -7 | 59*
CC(C)(C)NC(=O)C[C@H]1C[C@H](C(=O)N2CCCCC2)[C@@]2(CCc3ccccc3)c3[nH]c4ccc(Cl)cc4c3CCN2C1=O | 1 | x | x | 62* | 2 | 1 | 45*
COc1cccc(CC(=O)OC(C)C(=O)Nc2ncc(Cl)cc2Cl)c1 (stereo not drawn) | 25 | x | -8 | 3 | 0 | -2 | x
Cc1ccc(CN(C(=O)c2csnn2)C(C(=O)NC2CCCC2)c2ccc(C)o2)cc1 (stereo not drawn) | 0 | -11 | 6 | 51* | -3 | 7 | 42*
Cc1onc(-c2ccc(Cl)cc2Cl)c1-c1csc(N/N=C/c2ccccc2Cl)n1 | 1 | -5 | 16 | 57* | 0 | -21 | 38
COc1ccc(CNC(=O)Nc2nc(C(N)Cc3ccc(Cl)cc3)cs2)cc1 (stereo not drawn) | x | x | x | 50* | -5 | x | 59*
N[C@@H](Cc1ccccc1)c1nnc(SC/C=C/c2ccccc2)o1 | 1 | 25 | -16 | -7 | 0 | -13 | x
Cc1ccc(-c2nn(-c3ccccc3)cc2NC(=O)CCl)cc1 | 20 | 15 | -13 | 51* | -1 | -25 | 80*
COc1cccc(-c2cc(C(=O)Nc3ccc(N(C)C(C)=O)cc3)c3cc(Br)ccc3n2)c1 | 7 | x | 3 | 50* | -1 | 17 | 57*
CCCN1C2CCCC1CC(NC(=O)c1ccc(Br)cc1)C2 (stereo not drawn) | -2 | 6 | -5 | -12 | 0 | -31 | x
CC(=O)NC1=NN(C(C)=O)C(c2ccc(F)cc2)S1 (stereo not drawn) | -2 | -10 | -15 | 0 | -2 | 9 | x
